Columns and labels:
Thymidylate synthase [1] = biological target: T1, Thymidylate synthase (Homo sapiens, UniProt P04818); assay: Inhibition of human thymidylate synthase at 600 uM concentration of 5,10-CH2-H4PteGlu
Method in brief: (§1)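 TS purified ~1350-fold (specific activity 17.4 units/mg) from human acute myeloblastic leukemia cell pellet; tritium-release assay with [5-3H]dUMP, started by enzyme addition, 45 or 60 min incubation. Ki from varying dUMP, 5,10-CH2-H4PteGlu or 5,10-CH2-H4PteGlu5 at several fixed inhibitor levels; fixed cosubstrate 28 µM dUMP or 600 µM CH2-H4PteGlu (40 µM pentaglutamate); duplicate/triplicate, repeated.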
Target sequence in this assay (P04818 whole entry): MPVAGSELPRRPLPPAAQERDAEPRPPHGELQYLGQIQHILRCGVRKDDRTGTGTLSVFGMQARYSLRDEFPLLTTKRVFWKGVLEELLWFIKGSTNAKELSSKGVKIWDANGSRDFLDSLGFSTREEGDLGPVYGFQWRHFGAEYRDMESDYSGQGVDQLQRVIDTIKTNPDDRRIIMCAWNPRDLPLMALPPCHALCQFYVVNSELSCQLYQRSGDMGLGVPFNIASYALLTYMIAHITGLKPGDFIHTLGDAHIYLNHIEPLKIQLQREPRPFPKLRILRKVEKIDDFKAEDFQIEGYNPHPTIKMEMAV

Thymidylate synthase [2] = biological target: T1, Thymidylate synthase; assay: Inhibition of human thymidylate synthase at 40 uM concentration of 5,10-CH2-H4PteGlu5; method in brief: as §1
Target sequence in this assay (P04818 whole entry): as above

Thymidylate synthase [3] = biological target: T1, Thymidylate synthase; assay: Competitive inhibition of the human thymidylate synthase at 600 uM as Ki(slope) of 5,10-CH2-H4PteGlu; conditions: in the assay text read “28 uM dUMP” for “600 uM”; method in brief: as §1
Target sequence in this assay (P04818 whole entry): as above

Thymidylate synthase [4] = biological target: T1, Thymidylate synthase; assay: Mixed inhibition of the human thymidylate synthase at 28 uM of 5,10-CH2-H4PteGlu5; method in brief: as §1
Target sequence in this assay (P04818 2-313 limits assumed): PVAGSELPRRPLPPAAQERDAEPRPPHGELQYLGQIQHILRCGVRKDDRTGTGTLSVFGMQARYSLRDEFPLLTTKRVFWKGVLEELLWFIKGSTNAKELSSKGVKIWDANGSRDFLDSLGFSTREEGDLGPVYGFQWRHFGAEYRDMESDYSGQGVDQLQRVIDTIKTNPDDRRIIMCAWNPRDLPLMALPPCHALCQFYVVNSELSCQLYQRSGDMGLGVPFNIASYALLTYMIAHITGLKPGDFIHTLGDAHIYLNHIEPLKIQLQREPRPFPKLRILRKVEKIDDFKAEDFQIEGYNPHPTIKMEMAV

Thymidylate synthase [5] = biological target: T1, Thymidylate synthase; assay: Competitive inhibition of the human thymidylate synthase at 600 uM of 5,10-CH2-H4PteGlu
Target sequence in this assay (P04818 whole entry): as the sequence (P04818 whole entry) above

Thymidylate synthase [6] = biological target: T1, Thymidylate synthase; assay: Competitive inhibition of the human thymidylate synthase at 28 uM as Ki(slope) of 5,10-CH2-H4PteGlu; method in brief: as §1
Target sequence in this assay (P04818 whole entry): as above

Compound | IC50 (Thymidylate synthase [1]) | IC50 (Thymidylate synthase [2]) | Ki (Thymidylate synthase [3]) | Kii (Thymidylate synthase [4]) | Kis (Thymidylate synthase [4]) | Ki (Thymidylate synthase [5]) | Ki (Thymidylate synthase [6])
Cc1nc(N)nc(O)c1N(CCNc1ccc(C(=O)NC(CCC(=O)O)C(=O)O)cc1)Cc1cn([C@H]2C[C@H](O)[C@@H](COP(=O)(O)O)O2)c(=O)[nH]c1=O (stereo partly drawn) | 7300 nM | 1180 nM |  |  |  |  | 
Nc1nc(O)c2c(n1)CCC(CNc1ccc(C(=O)NC(CCC(=O)O)C(=O)O)cc1)N2Cc1cn([C@H]2C[C@H](O)[C@@H](COP(=O)(O)O)O2)c(=O)[nH]c1=O (stereo partly drawn) | 390 nM | 200 nM | 85 nM | 0.11 µM | 0.33 µM | 27 nM | 
Cc1nc(N)nc(O)c1N(CCN(C)c1ccc(C(=O)NC(CCC(=O)O)C(=O)O)cc1)Cc1cn([C@H]2C[C@H](O)[C@@H](COP(=O)(O)O)O2)c(=O)[nH]c1=O (stereo partly drawn) | 1000 nM | 350 nM |  | 0.2 µM | 1.19 µM |  | 230 nM

From ChEMBL document CHEMBL1124003, “A pyrimidine-based "flexible" bisubstrate analogue inhibitor of human thymidylate synthase” (J Med Chem, 1988)
